The results in this text go back to ChEMBL document CHEMBL5260818, “Anti-influenza activity of diazaadamantanes combined with monoterpene moieties” (Bioorg Med Chem Lett, 2017).

A short description of data set [1]: Cytotoxicity against MDCK cells incubated for 48 hrs by MTT assay. In kind it is toxicity, cell-based, Canis lupus familiaris. Particulars: dog. The gist of the method: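 Uninfected MDCK cells were exposed to the dissolved compounds for 48 h at 36 °C, 5% CO2. Cells were washed twice with PBS, then given MTT ([…] in PBS) for 1 h. Formazan was dissolved in DMSO and OD read at 535 nm against concentration. Three parallels per concentration, and CC50 was calculated.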

The test system of data set [2] is Influenza A virus. Nature of the data set: Antiviral activity against Influenza A virus A/Puerto Rico/8/34 (H1N1) infected in MDCK cells assessed as inhibition of viral growth preincubated with cells for 1 hrs followed by compound addition and measured after 24 hrs by TCD titration based assay. The format is functional, organism-based. The procedure, abridged: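 Compounds dissolved in DMSO and diluted in MEM with 1 μg/ml trypsin, then added to MDCK cells for 1 h at 36 °C before infection (moi 0.01). Cultures were kept 24 h at 36 °C, 5% CO2. Supernatant virus progeny was grown in MDCK cells for 48 h, then titred by hemagglutination. Each concentration was run in triplicate, and IC50 was calculated.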

Data set [3] is described as follows: Selectivity index, ratio of CC50 for cytotoxicity against MDCK cells to IC50 for antiviral activity against Influenza A virus A/Puerto Rico/8/34 (H1N1) infected in MDCK cells assessed as inhibition of viral growth. Particulars: dog, read-out: Ratio CC50/IC50. The format is toxicity, cell-based. The gist of the method:
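SI is CC50 (MTT, uninfected MDCK, 48 h) divided by IC50 (hemagglutination titre of progeny virus from MDCK cells infected at moi 0.01 after 1 h compound pre-incubation), both from triplicate concentration series.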

Data set [4] concerns Influenza A virus. Briefly: Antiviral activity against Influenza A virus A A/California/07/09 (H1N1)pdm09. In kind it is functional, organism-based.

As usually defined, the CC50 is the concentration that lowers cell viability or growth by half. Usually IC50 stands for the concentration that gives 50% inhibition. In the case of `CC(C)=CCC/C(C)=C\CNC1C2(C)CN3CN(C2)CC1(C)C3` (stereo unspecified), the CC50 at 48 h in data set [1] is > 1040 µM. Further, the IC50 in the data set with Influenza A virus [2] was > 1040 µM.

As to `CC(C)=CCCC(C)CCNC1C2(C)CN3CN(C2)CC1(C)C3` (stereo unspecified), the CC50 at 48 h in data set [1] amounted to 239 µM. In addition, the IC50 in the data set with Influenza A virus [2] is 8 µM. Also, in data set [3], the selectivity ratio came out at 30.

As for `CC12CN3CC(C)(CN(C1)C3C1=CC[C@H]3C[C@@H]1C3(C)C)C2=O` (stereo partly specified), in data set [1], the CC50 at 48 h was > 1000 µM. For the same compound, in the data set on Influenza A virus [2], the half-maximal inhibitory concentration (IC50) is > 1000 µM.

Compound `CC(C)=CCCC(C)CCNC1C2CC3CC(C2)CC1C3` (stereo unspecified) had an IC50 in the data set on Influenza A virus [4] of 18 µM.

In data set [1], `CC(CCCC(C)(C)O)CCNC1C2(C)CN3CN(C2)CC1(C)C3` (stereo unspecified) returned a cytotoxic concentration (CC50) at 48 h of 979 µM. Besides, the IC50 in the data set with Influenza A virus [2] was 134 µM. The selectivity ratio in data set [3] was 7.

Take `CC12CN3CN(C1)CC(C)(C3)C2N` (stereo unspecified): in data set [1], the CC50 at 48 h was > 1820 µM. The IC50 in the data set on Influenza A virus [2] is 143 µM. Besides, in data set [3], the selectivity ratio is > 13.

Turning to `CC(C)=CCC/C(C)=C\C1N2CC3(C)CN1CC(C)(C2)C3=O` (stereo unspecified), in data set [1], the CC50 at 48 h came to 242 µM. For the same compound, the IC50 in the data set on Influenza A virus [2] is > 99 µM. The selectivity ratio in data set [3] turned out to be 2.

For the compound `CC(CCCC(C)(C)O)CC1N2CC3(C)CN1CC(C)(C2)C3=O` (stereo unspecified), the CC50 at 48 h in data set [1] is > 904 µM. The IC50 in the data set on Influenza A virus [2] turned out to be 260 µM. Besides, the selectivity ratio in data set [3] came to 3.

For the compound `CC12CN3CC(C)(CN(C1)C3C1=CC(=O)[C@H]3C[C@@H]1C3(C)C)C2=O` (stereo partly specified), the CC50 at 48 h in data set [1] was found to be 907 µM. Also, in the data set on Influenza A virus [2], the IC50 is 113 µM. Moreover, the selectivity ratio in data set [3] turned out to be 8.

Turning to `CC(N)C12CC3CC(CC(C3)C1)C2` (stereo unspecified) [RIMANTADINE], in the data set on Influenza A virus [2], the IC50 worked out at 42 µM. In addition, the selectivity ratio in data set [3] was determined as 8.

As to `CC(C)=CCCC(C)CC1N2CC3(C)CN1CC(C)(C2)C3=O` (stereo unspecified), the half-maximal cytotoxic concentration (CC50) at 48 h in data set [1] stood at 178 µM. Further, the IC50 in the data set on Influenza A virus [2] worked out at 66 µM. Moreover, the selectivity ratio in data set [3] was 3.

Regarding `CC12CN3CN(C1)CC(C)(C3)C2NCC1=CC[C@H]2C[C@@H]1C2(C)C` (stereo partly specified), the CC50 at 48 h in data set [1] was found to be 196 µM. Besides, in the data set with Influenza A virus [2], the IC50 was found to be 64 µM. In addition, the selectivity ratio in data set [3] stood at 3.

On to `CC1=CC[C@@H](CC2N3CC4(C)CN2CC(C)(C3)C4=O)C1(C)C` (stereo partly specified), for which the CC50 at 48 h in data set [1] was 533 µM. Moreover, in the data set with Influenza A virus [2], the IC50 was > 331 µM. The selectivity ratio in data set [3] is < 2.

With `CC(=O)[C@@H]1C[C@H](CC2N3CC4(C)CN2CC(C)(C3)C4=O)C1(C)C` (stereo partly specified), in data set [1], the CC50 at 48 h is > 943 µM. In the data set with Influenza A virus [2], the IC50 is > 943 µM.
